Active and inactive are the calls of the source. No cut-off for these calls is given here.
Tests used:
BMDC [1] = assay: Inhibition of LPS-induced immune response in C57BL/6 mouse BMDC assessed as reduction in IL-12p70 secretion up to 25 uM pretreated for 30 mins followed by LPS-challenge measured after 6 hrs by ELISA; type: functional, cell-based
Method in brief: (§1)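 Mouse BMDCs (female C57BL/6 bone marrow, GM-CSF-derived, ≥90% CD11c+ on day 7) pretreated 30 min with graded compound concentrations, then stimulated with LPS 50 ng/mL for 6 h. Supernatant TNF-α, IL-6, IL-10 and IL-12p70 quantified by sandwich ELISA. Mean ± SEM vs LPS-only cells; experiments repeated at least three times.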

BMDC [2] = assay: Inhibition of LPS-induced immune response in C57BL/6 mouse BMDC assessed as increase in IL10 secretion up to 25 uM pretreated for 30 mins followed by LPS-challenge measured after 6 hrs by ELISA; type: functional, cell-based; method in brief: as §1
BMDC [3] = assay: Inhibition of LPS-induced immune response in C57BL/6 mouse BMDC assessed as reduction in IL-6 secretion at 25 uM treated 6 hrs post LPS-challenge measured after 60 to 120 mins by ELISA; type: functional, cell-based
Method in brief: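 Bone marrow DCs from 6-week-old female C57BL/6 mice, RBC-lysed, cultured in RPMI-1640/10% FBS with 10 ng/mL rmGM-CSF, 37 °C, 5% CO2. Cells given LPS 50 ng/mL for 6 h, then 25 μM compound added for 30, 60, 90 or 120 min. Supernatant TNF-α, IL-6, IL-10, IL-12p70 measured by sandwich ELISA. Mean ± SEM, compared with LPS-only DCs.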

[4] = biological target: T1, Toll-like receptor 4 (Mus musculus) (UniProt Q9QUK6); assay: Inhibition of LPS-induced TLR4 activation in C57BL/6 mouse BMDC assessed as reduction in Akt phosphorylation at 25 uM pretreated for 30 mins followed by LPS-challenge measured after 15 to 90 mins by Western blot analysis; type: cell-based
T1 sequence (whole entry): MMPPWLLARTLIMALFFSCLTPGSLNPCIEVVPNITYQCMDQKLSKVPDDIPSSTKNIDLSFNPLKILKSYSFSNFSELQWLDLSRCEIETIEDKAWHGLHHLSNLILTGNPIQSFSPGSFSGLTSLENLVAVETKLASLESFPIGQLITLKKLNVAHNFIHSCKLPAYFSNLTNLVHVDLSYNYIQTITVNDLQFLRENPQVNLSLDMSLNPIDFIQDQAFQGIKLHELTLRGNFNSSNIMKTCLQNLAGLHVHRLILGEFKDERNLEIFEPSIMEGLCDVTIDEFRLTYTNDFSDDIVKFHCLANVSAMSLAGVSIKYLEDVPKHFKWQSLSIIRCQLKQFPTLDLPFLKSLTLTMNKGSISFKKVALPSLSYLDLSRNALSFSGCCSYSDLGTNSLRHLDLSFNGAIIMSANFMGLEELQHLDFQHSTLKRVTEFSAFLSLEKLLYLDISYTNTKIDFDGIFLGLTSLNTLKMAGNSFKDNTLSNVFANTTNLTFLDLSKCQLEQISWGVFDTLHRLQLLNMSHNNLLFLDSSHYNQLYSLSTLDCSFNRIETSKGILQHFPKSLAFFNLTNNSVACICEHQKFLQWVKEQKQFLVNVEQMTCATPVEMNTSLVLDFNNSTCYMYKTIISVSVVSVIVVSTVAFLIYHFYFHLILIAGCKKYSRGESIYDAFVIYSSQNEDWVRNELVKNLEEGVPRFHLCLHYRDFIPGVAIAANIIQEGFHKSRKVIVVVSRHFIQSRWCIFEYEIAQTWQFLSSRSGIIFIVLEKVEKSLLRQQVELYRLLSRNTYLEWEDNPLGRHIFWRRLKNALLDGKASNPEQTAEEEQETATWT
Method in brief: (§2)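 BMDCs were pretreated 30 min with 25 μM compound, then stimulated with LPS 50 ng·mL−1 for the indicated times. Lysates (25 μg protein) were run on 10% SDS-PAGE and immunoblotted for phospho/total ERK, JNK, p38 and Akt, plus COX-2, IκBα and α-tubulin, with ECL detection. Representative of three experiments.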

[5] = biological target: T1, Toll-like receptor 4 (Mus musculus); assay: Inhibition of LPS-induced TLR4 activation in C57BL/6 mouse BMDC assessed as reduction in ERK phosphorylation at 25 uM pretreated for 30 mins followed by LPS-challenge measured after 15 to 90 mins by Western blot analysis; type: cell-based; method in brief: as §2
Mus musculus [6] = assay: Antiinflammatory activity in Balb/c mouse model of LPS-induced endotoxemia assessed as reduction in serum TNFalpha level at 1 mg/kg, ip pretreated for 1 hr followed by LPS-challenge measured after 2 hrs by ELISA; type: functional, organism-based
Method in brief: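 BALB/c mice were dosed with 1 mg·kg−1 i.p. 1 h before LPS 10 mg·kg−1 i.p. Serum was taken 2 h later, and TNF-α, IL-6 and IL-10 were measured by sandwich ELISA. Means ± SEM.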

Mus musculus [7] = assay: Antiinflammatory activity in Balb/c mouse model of LPS-induced endotoxemia assessed as reduction in serum ALT level at 1 mg/kg, ip pretreated for 1 hr followed by LPS-challenge measured after 12 hrs by ELISA; type: functional, organism-based
Method in brief: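 In BALB/c mice, 1 mg·kg−1 i.p. was given 1 h before LPS 10 mg·kg−1 i.p. After 12 h, serum AST, ALT and BUN were measured by ELISA. Means ± SEM.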

BMDC [8] = assay: Inhibition of Escherichia coli K1 infection-induced immune response in C57BL/6 mouse BMDC assessed as reduction in TNFalpha secretion at 25 uM pretreated for 60 to 120 mins followed by Escherichia coli K1 infection for 6 hrs by ELISA; type: functional, cell-based
Method in brief: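 BMDCs from C57BL/6 mice were given 25 μM compound and E. coli K1, […]. Timing was: compound 30 min before a 6 h infection; cotreatment for 6 h; or compound for 30–120 min with 6 h infection. Supernatant cytokines (TNF-α, IL-6, IL-10, IL-12p70) were measured by ELISA. At least three experiments in triplicate.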

Mus musculus [9] = assay: Antiseptic activity in Balb/c mouse model of Escherichia coli K1 infection-induced sepsis assessed as reduction in infiltration of immune cells in lungs at 1 mg/kg, ip pretreated for 1 hr followed by Escherichia coli K1 infection measured after 12 hrs by hematoxylin and eosin staining based microscopic analysis; type: functional, organism-based
Method in brief: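 BALB/c mice were given 1 mg·kg−1 i.p. 1 h before i.p. E. coli K1 (1 × 10^6 CFU per mouse). At 12 h, lungs were perfused and formalin-fixed. Sections were H&E-stained and examined by microscope. Representative of three independent experiments.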

Mus musculus [10] = assay: Antiseptic activity in Balb/c mouse model of Escherichia coli K1 infection-induced sepsis assessed as reduction in serum ALT level at 1 mg/kg, ip pretreated for 1 hr followed by Escherichia coli K1 infection measured after 2 hrs by ELISA; type: functional, organism-based
Mus musculus [11] = assay: Antiseptic activity in Balb/c mouse model of Escherichia coli K1 infection-induced sepsis assessed as reduction in serum blood urea nitrogen level at 1 mg/kg, ip pretreated for 1 hr followed by Escherichia coli K1 infection measured after 2 hrs by ELISA; type: functional, organism-based
Mus musculus [12] = assay: Antiinflammatory activity in Balb/c mouse model of LPS-induced endotoxemia assessed as increase in IL10 producing monocyte/macrophage in splenocyte at 1 mg/kg, ip pretreated for 1 hr followed by LPS-challenge measured after 12 hrs by flow cytometric analysis; type: functional, organism-based

SMILES: COc1ccc(-c2oc3cc(O)cc(O)c3c(=O)c2O)cc1O [TAMARIXETIN]
- inhibition (BMDC [1]): Active
- inhibition (BMDC [2]): Active
- inhibition (BMDC [3]): inactive
- inhibition [4]: Active
- inhibition [5]: inactive
- Activity (Mus musculus [6]): Active
- Activity (Mus musculus [7]): Active
- inhibition (BMDC [8]): inactive
- Activity (Mus musculus [9]): Active
- Activity (Mus musculus [10]): Active
- Activity (Mus musculus [11]): Active
- Activity (Mus musculus [12]): Active

Reference: ChEMBL document CHEMBL4145607, “Tamarixetin Exhibits Anti-inflammatory Activity and Prevents Bacterial Sepsis by Increasing IL-10 Production” (J Nat Prod, 2018)
